Results as given in PubChem BioAssay.
Values without a mark were called inactive. Calls of active or inactive are those of the source.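 Rule for the calls: active = fluorescence slope after compound addition differing from the mean of all tested samples at 99.7% confidence, mostly higher but some lower; inactive = the rest.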

Each compound was assayed against Muscarinic acetylcholine receptor M4 (Homo sapiens) (UniProt P08173) (assay: M4-linked GIRK flux change, two-sided – cell-based, HEK293 M4/GIRK, thallium flux, BTC-AM, M4 allosteric agonist project, primary screen (AID 625;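 note: thallium influx through GIRK channels coupled to M4 in HEK293 cells with BTC-AM dye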)). Conditions: at 10 µM, actives lie on both sides.
Muscarinic acetylcholine receptor M4 (Homo sapiens), sequence (P08173 whole entry, looked up): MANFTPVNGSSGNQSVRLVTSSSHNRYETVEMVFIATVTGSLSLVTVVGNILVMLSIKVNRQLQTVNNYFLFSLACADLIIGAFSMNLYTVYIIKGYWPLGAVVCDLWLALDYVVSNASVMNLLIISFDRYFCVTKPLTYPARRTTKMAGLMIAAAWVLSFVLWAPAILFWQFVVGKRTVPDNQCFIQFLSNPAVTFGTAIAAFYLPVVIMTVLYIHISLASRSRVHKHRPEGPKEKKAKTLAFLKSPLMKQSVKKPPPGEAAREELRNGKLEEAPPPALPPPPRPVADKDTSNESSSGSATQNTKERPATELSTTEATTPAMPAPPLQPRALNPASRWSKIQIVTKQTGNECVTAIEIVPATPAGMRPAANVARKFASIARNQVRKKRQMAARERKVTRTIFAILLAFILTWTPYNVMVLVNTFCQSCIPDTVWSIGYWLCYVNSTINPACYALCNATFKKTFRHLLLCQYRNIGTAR
In short: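 Material – HEK293 cells with M4 receptor and GIRK channels · Buffer or medium – pH 7.3 thallium assay buffer · Doses – one dose, 10 µM final · Timing – cells overnight at 37 °C, BTC-AM loading 1 h, reads 2 min total · Measured by – kinetic fluorescence with BTC-AM dye · Controls – carbachol and DMSO controls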
Compound `CCOC(=O)c1c(-c2cccs2)csc1NC(=O)CCCC(=O)O` has a fluorescence slope of 0.00466. With `Fc1ccc(-c2cnc[nH]2)cc1` the fluorescence slope was 0.00534. `CCOC(=O)c1[nH]c2ccc(Br)cc2c1NC(=O)CNC` was tested, and the fluorescence slope was 0.00596. For `COc1ccc(C2(CN(C(C)=O)C(C)=O)CCCC2)cc1OC`, the fluorescence slope was 0.00396. In the case of `COc1ccccc1C1C(C#N)=C(N)Oc2cc(C)n(Cc3ccccn3)c(=O)c21` (centres undefined), the fluorescence slope is reported as 0.00473. In the case of `Cc1ccc(C(=O)/C=C/Nc2cccc(O)c2)cc1`, the fluorescence slope is reported as 0.00389. With `O=C(C1CC1(c1ccccc1)c1ccccc1)N1CCOCC1` (centres undefined) the fluorescence slope was 0.00482. `COC(=O)CNC(=O)c1c(C)cc(=O)oc1C` gave a fluorescence slope of 0.00527. For `COc1ccc(CCn2c(=N)c(C(=O)NCc3ccco3)cc3c(=O)n4ccccc4nc32)cc1`, the fluorescence slope was 0.00166 (active). `Nc1nc(NC(=O)c2cccs2)nn1-c1ccccc1` was tested, and the fluorescence slope was 0.00702. With `Cc1c(O)c(CN2CCCC(C)C2)cc2c3c(c(=O)oc12)CCC3` (centres undefined) the fluorescence slope was 0.00443. With `COc1ccc(CCn2c(=N)c(C#N)cc3c(=O)n4ccccc4nc32)cc1` the fluorescence slope was 0.00759. In the case of `Cn1c(SCC(=O)N2CCOCC2)nnc1-c1cccc(NC(=O)c2ccccc2F)c1`, the fluorescence slope is reported as 0.00616. Work on `O=C(NC1CCS(=O)(=O)C1)c1c(NC(=O)C2COc3ccccc3O2)sc2c1CCCC2` (centres undefined) yielded a fluorescence slope of 0.00528. `COC(=O)C(NC(C)=O)(Nc1nc2ccc(S(C)(=O)=O)cc2s1)C(F)(F)F` (centres undefined) gave a fluorescence slope of 0.00507. In the case of `COc1ccc2c(c1)C1(C)CC(C)(C)N2C(=O)N1c1ccccc1` (centres undefined), the fluorescence slope is reported as 0.0047. Compound `CCCCCn1c2nc3ccccc3nc2c2c(=O)n(CC(C)C)cnc21` has a fluorescence slope of 0.00475. For `Nc1nnnn1/N=C/c1ccccn1`, the fluorescence slope was 0.00549. In the case of `Cc1nnc2n(-c3ccccc3)c(=O)c3c4c(sc3n12)CCCC4`, the fluorescence slope is reported as 0.00446. Work on `CCc1nc2sc3c(c2c(=O)o1)CCCC3` yielded a fluorescence slope of 0.00552. `CCOC(=O)CNC(=O)Nc1ccccc1C(=O)OC` gave a fluorescence slope of 0.00626. `COc1ccc(C(=O)NCCCCCC(=O)O)cc1OC` was tested, and the fluorescence slope was 0.00503. Work on `CCOC(=O)C1=C(CSc2nc(C)cc(C)c2C#N)OC(N)=C(C#N)C1c1cccs1` (centres undefined) yielded a fluorescence slope of 0.00829. `COc1cc(NC(=O)NC(C)(C(F)(F)F)C(F)(F)F)cc(OC)c1OC` showed a fluorescence slope of 0.00489. `COC(=O)C(NC(C)=O)(Nc1ccccn1)C(F)(F)F` (centres undefined) gave a fluorescence slope of 0.00527. With `CC1(C)CNC(=O)c2sc(N3CCOCC3)nc2C1` the fluorescence slope was 0.00631. With `CCOC(=O)c1ccc(CC2S/C(=C(\C#N)C(C)=O)NC2=O)cc1` (centres undefined) the fluorescence slope was 0.00533. Work on `CC(=Nc1cccc(O)c1)c1sc2ccccc2c1O` yielded a fluorescence slope of 0.0088. Work on `COc1cccc(N2C(=O)C(O)=C(C(C)=O)C2c2ccc(OC)c(OC)c2)c1` (centres undefined) yielded a fluorescence slope of 0.00642. `O=S(=O)(c1ccc2ccccc2c1)N(CC(O)CN1CCOCC1)c1ccccc1` (centres undefined) showed a fluorescence slope of 0.00503. With `Cc1c(O)c(CN2CCCCC2)cc2c3c(c(=O)oc12)CCC3` the fluorescence slope was 0.00439. `O=S(=O)(NCc1cccnc1)c1cccc2nsnc12` showed a fluorescence slope of 0.00583. Work on `Cc1cc(O)c(C(C)C)cc1N=C1CSC(=O)N1` yielded a fluorescence slope of 0.00491. Compound `Cc1nc2sc(C#N)c(N)c2c2c1CCCC2` has a fluorescence slope of 0.00523. For `N#C/C(C(=O)N1CCOCC1)=C1/SC(Cc2ccccc2)C(=O)N1c1ccccc1` (centres undefined), the fluorescence slope was 0.00475. `CN(CC(O)COc1ccc(OCC(O)CN(C)C2CCCCC2)cc1)C1CCCCC1` (centres undefined) showed a fluorescence slope of 0.00666. `Cn1c(=O)[nH]c(=O)c2c1nc(N(CCO)Cc1ccccc1)n2Cc1ccccc1Cl` was tested, and the fluorescence slope was 0.00652. In the case of `Cc1nn(-c2ccccc2)c2c1C(=O)NC(=O)C(C)(C)C2`, the fluorescence slope is reported as 0.00545. In the case of `Cc1ccc(-n2ncc3c(N4CCN(c5ccccc5)CC4)ncnc32)c(C)c1`, the fluorescence slope is reported as 0.00708.
